# Measured values of several laboratories.
# Each line is one published result; the experiments were not run side by side. pIC50: −log10 of the molar value.
# BTK: Tyrosine-protein kinase BTK (BTK, Homo sapiens, UniProt Q06187)
# Kir1 channel protein: Kir1 channel protein (Aedes aegypti, UniProt L0EQS9)
# MMP14: Matrix metalloproteinase-14 (MMP14, Homo sapiens, UniProt P50281)
# ABHD6: Monoacylglycerol lipase ABHD6 (ABHD6, Homo sapiens, UniProt Q9BV23)
# CYP2E1: Cytochrome P450 2E1 (CYP2E1, Homo sapiens, UniProt P05181)
# NTSR1: Neurotensin receptor type 1 (NTSR1, Homo sapiens, UniProt P30989)
SMILES,target,test,system,conditions,pIC50
COc1ccc(F)cc1C(=O)NCc1ccc(-c2nn([C@@H](C)C(F)(F)F)c(N)c2C(N)=O)cc1,BTK,"phosphorylation in cells, inhibitor, western blot",,,8.38
O=[N+]([O-])c1ccc(N2CCN(S(=O)(=O)c3ccc(F)cc3)CC2)cc1NCc1ccncc1,Kir1 channel protein,"ion flux, inhibitor",,,6.41
CC[C@H](C)[C@H](NC(C)=O)C(=O)N[C@@H](CCC(=O)O)C(=O)N[C@H](C(=O)N[C@H](C=O)CC(=O)O)[C@@H](C)O,"Caspase-4 (Casp4, Mus musculus, UniProt P70343)","enzyme activity, inhibitor",,,7.07
O=C1Nc2cc(Oc3ccc4c(c3)NC(=O)C4=O)ccc2C1=O,"Protein-glutamine gamma-glutamyltransferase (TGM2, Homo sapiens, UniProt P21980)","enzyme activity, inhibitor",,,4.40 to 4.52
COc1ccc(F)cc1C(=O)NCc1ccc(-c2nn([C@@H](C)C(F)(F)F)c(N)c2C(N)=O)cc1,"Tyrosine-protein kinase BTK (BTK, Homo sapiens, UniProt Q06187, C481G)","phosphorylation in cells, inhibitor",,,7.86
CC(C)=CCCC(C)=CCn1cc(CC(P(=O)(O)O)P(=O)(O)O)nn1,"Protein farnesyltransferase (Rattus norvegicus, UniProt Q02293+Q04631)","enzyme activity, inhibitor, HPLC",,,3.30
O=[N+]([O-])c1ccc(N2CCN(S(=O)(=O)c3ccc(Cl)cc3)CC2)cc1NCc1cccnc1,Kir1 channel protein,"ion flux, inhibitor",,,5.83
Cn1nc(C(=O)NCc2ccc(C(=O)O)cc2)cc1-c1ccc2[nH]c(-c3cccnc3)cc2c1,MMP14,"enzyme activity, inhibitor",,,< 4.70
O=C(Oc1nsnc1N1CCOCC1)N1CCCCC1,ABHD6,"enzyme activity, inhibitor, fluorescence",,lysate,7.07
COc1ccc2c(Oc3ccc4c(C(=O)Nc5ccccc5N)cccc4c3)ccnc2c1,BTK,"enzyme activity, inhibitor",,,< 6.30
O=c1c(O)c(-c2ccc(O)c(O)c2)oc2cc(O)cc(O)c12,CYP2E1,"enzyme activity, inhibitor, HPLC",,,3.98
COc1cc(C[C@H]2C(=O)OC[C@@H]2Cc2ccc(OC)c(OC)c2)ccc1O,"Dual 3',5'-cyclic-AMP and -GMP phosphodiesterase 11A (PDE11A, Homo sapiens, UniProt Q9HCR9)","enzyme activity, inhibitor",,,< 4.70
O=[N+]([O-])c1ccc(N2CCN(S(=O)(=O)c3ccc(F)cc3)CC2)cc1NCc1ccco1,Kir1 channel protein,"ion flux, inhibitor",,,5.89
Cc1cc(O)cc(C)c1C[C@H](NC(=O)[C@@H]1CCCN1C(=O)[C@H](CCCNC(=N)N)NC(=O)[C@H](CCCNC(=N)N)N(C)C(=O)CNC(=O)[C@@H](CO)NC(=O)CNC(=O)[C@H](Cc1cn(CCNC(=O)[C@H](CC(C)C)NC(=O)[C@H](CC(C)C)NC(=O)C2OC2C(=O)O)nn1)NC(=O)CN1CCN(CC(=O)O)CCN(CC(=O)O)CCN(CC(=O)O)CC1)C(=O)N[C@H](C(=O)N[C@@H](CC(C)C)C(=O)O)C(C)(C)C (mixture of isomers),NTSR1,"ligand displacement, radioligand",,,7.35
O=S(=O)(c1ccc(Cl)cc1)N1CCN(c2ccnc(NCc3ccncc3)c2)CC1,Kir1 channel protein,"ion flux, inhibitor",,,5.05 to 5.40
CCc1cc(/C(C)=N/OCc2ccc(C3CCCCC3)c(C(F)(F)F)c2)ccc1CN1CC(C(=O)O)C1,CYP2E1,"enzyme activity, inhibitor","human, liver microsomes",20 min,< 6.30
Cc1noc(-c2cc3cc(-c4nc(C(=O)NCc5cccnc5)[nH]c4C)ccc3[nH]2)n1,MMP14,"enzyme activity, inhibitor",,,< 4.70
COc1cc2c(NC3CCN(C)CC3)nc(N3CCCN(C)CC3)nc2cc1OCCCN(C)C,"Lysine-specific demethylase 4E (KDM4E, Homo sapiens, UniProt B2RXH2)","enzyme activity, inhibitor",,,< 4.24
Cc1noc(-c2cc3cc(-c4nc(C(=O)NCc5ccc(=O)[nH]c5)[nH]c4C)ccc3[nH]2)n1,MMP14,"enzyme activity, inhibitor",,,< 4.62
O=S(=O)(c1ccc(F)cc1)N1CCN(c2cccc(NCc3ccncc3)c2)CC1,Kir1 channel protein,"ion flux, inhibitor",,,5.05 to 5.40
Cn1cc(-c2cc3cc(-c4cc(C(=O)NCc5ccc(C(=O)O)cc5)nn4C)ccc3[nH]2)cn1,MMP14,"enzyme activity, inhibitor",,,< 4.70
Cc1cnc(-c2ccc(-c3ccc(NC(=O)Nc4c(F)cc(F)cc4F)cc3F)c3c2C(=O)NC3)[nH]1,"Vascular endothelial growth factor receptor 1 (FLT1, Homo sapiens, UniProt P17948)","enzyme activity, inhibitor",,,< 6.00
CN1CCN(c2ccc(Nc3ncc4cc(C#N)c(=O)n(C5CCCC5)c4n3)cc2)CC1,BTK,"enzyme activity, inhibitor",,,6.38
Cc1cc(Cc2cc(C)cc(C(C)(C)C)c2O)c(O)c(C(C)(C)C)c1,"Sarcoplasmic/endoplasmic reticulum calcium ATPase 1 (ATP2A1, Oryctolagus cuniculus, UniProt P04191)","ATPase activity, inhibitor, absorbance",,pH 7.3,5.44
C=CC(=O)Nc1cc(Nc2nccc(Nc3cc(Cl)c(F)cc3C(C)(C)O)n2)c(OC)cc1N1CC[C@@H](N(C)C)C1,CYP2E1,"enzyme activity, inhibitor","human, liver microsomes",,< 4.52
O=[N+]([O-])c1ccc(N2CCN(S(=O)(=O)c3ccc(F)cc3)CC2)cc1NCc1ccccn1,Kir1 channel protein,"ion current, inhibitor, patch clamp",,,7.45
Cc1noc(-c2cc3cc(-c4nc(C(=O)NCc5ccccc5)[nH]c4C)ccc3[nH]2)n1,MMP14,"enzyme activity, inhibitor",,,< 4.70
N#Cc1ccc(N2CCN(S(=O)(=O)c3ccc(Cl)cc3)CC2)cc1NCc1ccncc1,Kir1 channel protein,"ion current, inhibitor, patch clamp",,,7.41
Cc1cc(O)cc(C)c1C[C@H](NC(=O)[C@@H]1CCCN1C(=O)[C@H](CCCNC(=N)N)NC(=O)[C@H](CCCNC(=N)N)N(C)C(=O)[C@@H](CCC(N)=O)NC(=O)[C@@H](CCC(N)=O)NC(=O)[C@@H](CCC(N)=O)NC(=O)[C@H](Cc1cn(CCNC(=O)[C@H](CC(C)C)NC(=O)[C@H](CC(C)C)NC(=O)C2OC2C(=O)O)nn1)NC(=O)CN1CCN(CC(=O)O)CCN(CC(=O)O)CCN(CC(=O)O)CC1)C(=O)N[C@H](C(=O)N[C@@H](CC(C)C)C(=O)O)C(C)(C)C (mixture of isomers),NTSR1,"ligand displacement, radioligand",,,7.04
Cc1noc(-c2cc3cc(-c4nc(C(=O)NCC5CCOCC5)[nH]c4C)ccc3[nH]2)n1,MMP14,"enzyme activity, inhibitor",,,< 4.70
CC/C(=N\NC(=O)C(C)Nc1ccccc1)c1ccc(O)c(C)c1O (stereo not shown),"Ribosomal protein S6 kinase alpha-5 (RPS6KA5, Homo sapiens, UniProt O75582)","enzyme activity, inhibitor",,,7.88
O=C(Nc1cccnc1)N1CCC(Cc2cccc(Oc3ccc(C(F)(F)F)cn3)c2)CC1,"Arylacetamide deacetylase (Homo sapiens, UniProt P22760)","enzyme activity, inhibitor",,,< 5.00
O=C(Nc1c[nH]nc1C(=O)NC1CCNCC1)c1cc(F)cc(F)c1,"Cyclin-dependent kinase 17 (CDK17, Homo sapiens, UniProt Q00537)","target engagement in cells, BRET",,,5.72
O=C(c1cc(O)c(O)c([N+](=O)[O-])c1)c1ccccc1F,"Catechol O-methyltransferase (COMT, Sus scrofa, UniProt Q99028)","enzyme activity, inhibitor",,,7.55
O=C(Oc1nsnc1N1CCCCC1)N1CCOCC1,ABHD6,"enzyme activity, inhibitor, fluorescence",,lysate,7.28
Cn1nc(C(=O)NCc2ccc(C(=O)O)cc2)cc1-c1ccc2[nH]c(-c3cncnc3)cc2c1,MMP14,"enzyme activity, inhibitor",,,< 4.70
O=[N+]([O-])c1ccc(N2CCN(S(=O)(=O)c3ccc(Cl)cc3)CC2)cc1NCc1ccco1,Kir1 channel protein,"ion flux, inhibitor",,,6.08
